Among the data in ChEMBL document CHEMBL2331160, “Trimeric hemibastadin congener from the marine sponge Ianthella basta” (J Nat Prod, 2013) are IC50 values, retold here.

The structures appear in SMILES notation.

The target of assay [1] is T1, Receptor-type tyrosine-protein kinase FLT3 (Homo sapiens, UniProt P36888).
T1 sequence (P36888 whole entry): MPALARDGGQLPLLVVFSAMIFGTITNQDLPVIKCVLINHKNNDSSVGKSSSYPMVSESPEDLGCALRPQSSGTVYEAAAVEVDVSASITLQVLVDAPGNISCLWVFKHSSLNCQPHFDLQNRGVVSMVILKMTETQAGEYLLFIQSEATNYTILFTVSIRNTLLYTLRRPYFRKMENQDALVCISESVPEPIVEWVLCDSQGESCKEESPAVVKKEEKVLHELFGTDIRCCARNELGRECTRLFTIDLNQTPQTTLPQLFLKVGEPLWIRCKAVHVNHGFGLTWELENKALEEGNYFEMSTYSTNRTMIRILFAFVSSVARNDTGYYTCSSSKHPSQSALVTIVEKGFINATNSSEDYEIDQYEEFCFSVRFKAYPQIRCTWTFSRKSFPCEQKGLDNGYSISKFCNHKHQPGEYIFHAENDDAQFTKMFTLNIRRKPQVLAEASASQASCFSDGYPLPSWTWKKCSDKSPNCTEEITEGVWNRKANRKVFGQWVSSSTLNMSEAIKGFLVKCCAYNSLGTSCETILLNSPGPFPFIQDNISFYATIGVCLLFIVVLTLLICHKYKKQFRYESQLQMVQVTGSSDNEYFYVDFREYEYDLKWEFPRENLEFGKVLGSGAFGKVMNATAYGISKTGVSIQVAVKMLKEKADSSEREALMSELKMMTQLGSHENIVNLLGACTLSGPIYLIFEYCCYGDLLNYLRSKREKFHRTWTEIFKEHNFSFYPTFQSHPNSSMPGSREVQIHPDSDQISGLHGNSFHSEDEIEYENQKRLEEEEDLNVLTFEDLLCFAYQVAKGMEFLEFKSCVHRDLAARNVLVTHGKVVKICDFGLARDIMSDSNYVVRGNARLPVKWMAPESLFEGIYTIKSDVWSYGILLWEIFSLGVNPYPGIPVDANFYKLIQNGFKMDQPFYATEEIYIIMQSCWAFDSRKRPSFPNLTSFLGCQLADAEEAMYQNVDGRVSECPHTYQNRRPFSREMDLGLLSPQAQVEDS
As to the kind of experiment: Inhibition of FLT3 (unknown origin). The method, boiled down: (§1)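 Biochemical (cell-free) assay using a panel of 24 protein kinases. The read-out was the IC50.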

The target of assay [2] is Receptor tyrosine-protein kinase erbB-2 (Homo sapiens, UniProt P04626). The assay can be described thus: Inhibition of ERBB2 (unknown origin). The method, boiled down: (§2)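 Biochemical (cell-free) assay within a panel of 24 protein kinases. Results reported as IC50 values. Procedure as described in earlier work.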
Chain of Receptor tyrosine-protein kinase erbB-2 (P04626 whole entry): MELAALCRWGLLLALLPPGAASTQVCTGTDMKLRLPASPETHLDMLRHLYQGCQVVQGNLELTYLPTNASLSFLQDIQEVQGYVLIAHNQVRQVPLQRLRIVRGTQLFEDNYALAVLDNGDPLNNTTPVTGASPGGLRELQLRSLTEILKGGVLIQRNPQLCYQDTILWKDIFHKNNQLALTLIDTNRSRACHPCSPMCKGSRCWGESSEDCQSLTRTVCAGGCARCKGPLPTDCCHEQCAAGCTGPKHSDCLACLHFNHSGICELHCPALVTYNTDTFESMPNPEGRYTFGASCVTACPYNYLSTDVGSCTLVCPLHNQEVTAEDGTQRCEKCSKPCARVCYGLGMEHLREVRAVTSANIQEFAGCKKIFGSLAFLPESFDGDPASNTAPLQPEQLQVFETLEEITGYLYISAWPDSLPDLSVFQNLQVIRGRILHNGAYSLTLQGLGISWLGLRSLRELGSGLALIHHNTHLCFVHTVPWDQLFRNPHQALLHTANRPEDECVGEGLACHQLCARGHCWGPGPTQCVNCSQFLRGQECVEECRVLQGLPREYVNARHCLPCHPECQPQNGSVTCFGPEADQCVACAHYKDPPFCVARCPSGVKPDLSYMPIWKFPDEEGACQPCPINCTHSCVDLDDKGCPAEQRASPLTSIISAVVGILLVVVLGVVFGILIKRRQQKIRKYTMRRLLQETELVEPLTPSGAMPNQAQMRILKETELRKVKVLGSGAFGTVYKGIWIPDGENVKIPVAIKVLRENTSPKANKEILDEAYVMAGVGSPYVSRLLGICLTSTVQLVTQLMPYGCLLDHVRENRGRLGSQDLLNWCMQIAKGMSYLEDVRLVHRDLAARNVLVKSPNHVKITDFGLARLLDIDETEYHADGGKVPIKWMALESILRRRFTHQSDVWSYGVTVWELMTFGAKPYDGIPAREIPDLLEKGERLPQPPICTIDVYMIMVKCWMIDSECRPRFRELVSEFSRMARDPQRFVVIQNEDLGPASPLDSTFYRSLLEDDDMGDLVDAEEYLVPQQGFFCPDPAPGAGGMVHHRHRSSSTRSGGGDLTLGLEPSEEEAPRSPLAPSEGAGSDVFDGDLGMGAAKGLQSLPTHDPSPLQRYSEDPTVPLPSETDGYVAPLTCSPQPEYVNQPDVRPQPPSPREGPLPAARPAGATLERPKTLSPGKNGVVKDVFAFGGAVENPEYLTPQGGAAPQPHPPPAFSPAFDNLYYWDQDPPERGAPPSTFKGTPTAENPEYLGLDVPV
For assay [3], the target named is Epidermal growth factor receptor (Homo sapiens, UniProt P00533). As to the kind of experiment: Inhibition of EGFR (unknown origin). The method, boiled down: as §2
Chain of Epidermal growth factor receptor (P00533 whole entry): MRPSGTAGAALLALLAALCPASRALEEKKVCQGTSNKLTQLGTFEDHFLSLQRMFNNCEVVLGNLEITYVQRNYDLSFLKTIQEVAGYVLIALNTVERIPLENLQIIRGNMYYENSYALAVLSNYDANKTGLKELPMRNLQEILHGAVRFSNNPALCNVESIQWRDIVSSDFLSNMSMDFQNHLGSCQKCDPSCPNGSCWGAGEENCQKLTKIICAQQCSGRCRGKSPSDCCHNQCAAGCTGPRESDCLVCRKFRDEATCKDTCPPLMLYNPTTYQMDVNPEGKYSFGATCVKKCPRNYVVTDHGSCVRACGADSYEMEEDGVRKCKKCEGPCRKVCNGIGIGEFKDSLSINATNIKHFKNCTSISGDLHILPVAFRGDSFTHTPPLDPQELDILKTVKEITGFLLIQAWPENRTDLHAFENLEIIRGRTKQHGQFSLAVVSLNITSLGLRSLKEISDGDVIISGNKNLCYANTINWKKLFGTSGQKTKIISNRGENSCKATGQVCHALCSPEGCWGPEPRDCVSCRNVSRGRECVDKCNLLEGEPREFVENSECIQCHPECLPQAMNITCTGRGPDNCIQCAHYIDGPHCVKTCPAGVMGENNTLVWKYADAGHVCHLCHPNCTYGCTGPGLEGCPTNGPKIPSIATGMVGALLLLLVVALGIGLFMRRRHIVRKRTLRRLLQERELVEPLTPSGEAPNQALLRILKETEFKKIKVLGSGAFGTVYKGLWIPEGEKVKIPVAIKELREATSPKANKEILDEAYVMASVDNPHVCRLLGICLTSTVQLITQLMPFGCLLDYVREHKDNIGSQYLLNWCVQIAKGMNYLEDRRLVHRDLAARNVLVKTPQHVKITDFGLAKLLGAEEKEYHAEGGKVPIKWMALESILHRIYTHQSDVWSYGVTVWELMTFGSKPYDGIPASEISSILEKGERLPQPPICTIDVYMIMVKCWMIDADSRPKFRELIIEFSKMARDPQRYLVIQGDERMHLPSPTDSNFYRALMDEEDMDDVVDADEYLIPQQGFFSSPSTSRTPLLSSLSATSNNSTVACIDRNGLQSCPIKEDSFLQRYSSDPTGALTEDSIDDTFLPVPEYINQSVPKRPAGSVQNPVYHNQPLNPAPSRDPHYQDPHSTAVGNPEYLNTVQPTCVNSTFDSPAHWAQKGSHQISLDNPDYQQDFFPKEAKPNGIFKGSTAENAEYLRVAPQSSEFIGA
Assay [4] addresses Mitogen-activated protein kinase kinase kinase 8 (Homo sapiens, UniProt P41279). As to the kind of experiment: Inhibition of COT (unknown origin). The method, boiled down:
as §1

Assay [5] addresses Cyclin-dependent kinase 4/cyclin D1 (Homo sapiens, UniProt P11802). The assay can be described thus: Inhibition of CDK4/cyclin-D1 (unknown origin). The class given is protein-complex assay. The method, boiled down: as §2
Assay [6] concerns the target Aurora kinase B (Homo sapiens, UniProt Q96GD4). The assay can be described thus: Inhibition of aurora-B (unknown origin). The method, boiled down: as §2
The target in assay [7] is T2, Aurora kinase A (Homo sapiens, UniProt O14965).
T2 sequence (O14965 whole entry): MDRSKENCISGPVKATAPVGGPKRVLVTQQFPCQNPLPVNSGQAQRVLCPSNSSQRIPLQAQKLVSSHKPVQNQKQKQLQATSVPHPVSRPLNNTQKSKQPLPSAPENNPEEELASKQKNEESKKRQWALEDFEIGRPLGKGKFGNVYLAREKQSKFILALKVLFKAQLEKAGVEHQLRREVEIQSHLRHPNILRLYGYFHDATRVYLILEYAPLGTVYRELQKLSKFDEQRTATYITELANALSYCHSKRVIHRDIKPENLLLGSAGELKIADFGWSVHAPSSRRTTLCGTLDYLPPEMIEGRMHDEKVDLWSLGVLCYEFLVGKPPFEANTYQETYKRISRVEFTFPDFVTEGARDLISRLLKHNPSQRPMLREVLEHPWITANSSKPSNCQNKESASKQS
The assay can be described thus: Inhibition of aurora-A (unknown origin). The method, boiled down:
as §2

The subject of assay [8] is L5178Y. The assay can be described thus: Cytotoxicity against mouse L5178Y cells assessed as inhibition of cell proliferation by MTT assay. The class given is functional, cell-based. A general note: Tetrazolium dyes change colour on reduction, which living cells bring about.

Chain of Cyclin-dependent kinase 4/cyclin D1 (P11802 whole entry): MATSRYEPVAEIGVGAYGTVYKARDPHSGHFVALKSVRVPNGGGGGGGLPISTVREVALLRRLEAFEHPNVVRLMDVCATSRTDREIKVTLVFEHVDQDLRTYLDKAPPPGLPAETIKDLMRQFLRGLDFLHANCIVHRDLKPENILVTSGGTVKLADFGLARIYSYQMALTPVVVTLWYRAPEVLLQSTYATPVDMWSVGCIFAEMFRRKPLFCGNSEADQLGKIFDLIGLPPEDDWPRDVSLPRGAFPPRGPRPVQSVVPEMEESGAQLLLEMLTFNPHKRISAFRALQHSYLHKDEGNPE
Chain of Cyclin-dependent kinase 4/cyclin D1 (P24385 whole entry, further chain): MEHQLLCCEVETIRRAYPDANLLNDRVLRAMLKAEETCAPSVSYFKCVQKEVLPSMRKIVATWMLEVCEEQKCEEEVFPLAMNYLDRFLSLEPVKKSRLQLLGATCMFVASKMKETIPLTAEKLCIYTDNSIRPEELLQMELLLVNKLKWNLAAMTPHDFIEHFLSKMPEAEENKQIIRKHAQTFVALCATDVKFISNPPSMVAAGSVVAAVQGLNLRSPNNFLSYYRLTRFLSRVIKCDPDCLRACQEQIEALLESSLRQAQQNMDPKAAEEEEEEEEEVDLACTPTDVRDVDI
Chain of Aurora kinase B (Q96GD4 whole entry): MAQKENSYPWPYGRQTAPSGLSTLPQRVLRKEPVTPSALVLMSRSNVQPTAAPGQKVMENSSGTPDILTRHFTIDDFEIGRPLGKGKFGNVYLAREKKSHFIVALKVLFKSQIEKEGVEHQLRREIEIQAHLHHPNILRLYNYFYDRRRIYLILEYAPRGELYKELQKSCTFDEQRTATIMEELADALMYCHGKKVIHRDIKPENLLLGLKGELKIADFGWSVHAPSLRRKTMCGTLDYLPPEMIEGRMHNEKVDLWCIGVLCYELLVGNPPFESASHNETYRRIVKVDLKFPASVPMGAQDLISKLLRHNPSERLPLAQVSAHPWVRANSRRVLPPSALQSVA
Chain of Mitogen-activated protein kinase kinase kinase 8 (P41279 whole entry): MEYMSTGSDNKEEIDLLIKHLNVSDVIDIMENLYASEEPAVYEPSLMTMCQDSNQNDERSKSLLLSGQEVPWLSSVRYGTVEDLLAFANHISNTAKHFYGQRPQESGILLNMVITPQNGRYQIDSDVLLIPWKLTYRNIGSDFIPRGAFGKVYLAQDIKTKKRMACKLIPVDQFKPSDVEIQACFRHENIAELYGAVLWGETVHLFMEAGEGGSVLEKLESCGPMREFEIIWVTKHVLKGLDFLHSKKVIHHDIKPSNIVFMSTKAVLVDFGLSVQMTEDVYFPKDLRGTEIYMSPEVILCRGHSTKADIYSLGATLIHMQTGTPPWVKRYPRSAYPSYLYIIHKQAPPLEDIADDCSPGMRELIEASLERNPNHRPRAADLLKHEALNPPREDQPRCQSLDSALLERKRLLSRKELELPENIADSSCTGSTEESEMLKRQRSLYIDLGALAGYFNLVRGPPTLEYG

In general, IC50 refers to the midpoint of a concentration-inhibition curve. Consider `O=C1NCCc2cc(Br)c(O)c(c2)Oc2c(Br)cc(cc2Br)CCNC(=O)/C(=N/O)Cc2cc(Br)c(O)c(c2)Oc2c(Br)cc(cc2Br)C/C1=N\O` [BASTADIN 6], for which the IC50 in assay [1] came to 5.3 µM; in assay [2], 7 µM; in assay [3], 2 µM; in assay [4], 4.8 µM; in assay [5], 3.6 µM; in assay [6], 2.9 µM. In addition, the IC50 in assay [7] is 1.7 µM; in assay [8] it was 1.5 µM.
Turning to `O=C1N/C=C/c2ccc(c(Br)c2)Oc2cc(ccc2O)CCNC(=O)/C(=N/O)Cc2cc(Br)c(c(Br)c2)Oc2cc(cc(Br)c2O)C/C1=N\O` [BASTADIN 11], the IC50 in assay [8] was 3.7 µM.
In the case of `O=C1NCCc2ccc(O)c(c2)Oc2c(Br)cc(cc2Br)CCNC(=O)/C(=N/O)Cc2cc(Br)c(O)c(c2)Oc2c(Br)cc(cc2Br)C/C1=N\O` [BASTADIN 16], the IC50 in assay [2] amounted to 4.5 µM; in assay [3] it was 2.9 µM; in assay [5], 4 µM; in assay [6], 1.6 µM; in assay [7], 1.3 µM; in assay [8] it was 1.9 µM.
